Sampled rows, rich in hits. Any-hit rate of the full collection: about 6.9%.
PostGolgi yeast – growth inhibition of a yeast mutant, post-Golgi transport screen | post-Golgi transport phenotypic cell assay | inhibition, % at 10 µM | 98,000 compounds, 0.9% hits;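 also: yeast cells grown in 1536-well plates; yeast grown about 18 h at 30C before absorbance read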
PostGolgi ctrl – yeast control strain growth, post-Golgi counter-screen; 98,000 compounds, 5% hits; inhibition, % at 10 µM; efflux-deficient yeast background strain, growth absorbance A615, 16 h
PTK2B oligo ant – Pyk2 (human) oligomerization antagonism; Q14289; Q293 cells, Pyk2 FERM NanoBiT luminescence; active compounds read low; z-score (the deposit names both 25 µM and 10 µM); 99,000 compounds, 0.83% hits; AID 1347419;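 active = Z-score of -3 or lower, scaled per plate to the spread of control and sample wells; inactive = z-score above -3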;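 also: negative z-score means lost luminescence so less FERM oligomerization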
FAK inh – FAK (human) kinase inhibition | biochemical FAK kinase activity assay | inhibition, %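 (tested at 7 µM)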 | AID 727 | 97,000 compounds, 0.84% hits; in the data active = inhibition above about 19%;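 also: 0% = DMSO and 100% = reference compound high control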
Target sequence (Q05397 whole entry, looked up): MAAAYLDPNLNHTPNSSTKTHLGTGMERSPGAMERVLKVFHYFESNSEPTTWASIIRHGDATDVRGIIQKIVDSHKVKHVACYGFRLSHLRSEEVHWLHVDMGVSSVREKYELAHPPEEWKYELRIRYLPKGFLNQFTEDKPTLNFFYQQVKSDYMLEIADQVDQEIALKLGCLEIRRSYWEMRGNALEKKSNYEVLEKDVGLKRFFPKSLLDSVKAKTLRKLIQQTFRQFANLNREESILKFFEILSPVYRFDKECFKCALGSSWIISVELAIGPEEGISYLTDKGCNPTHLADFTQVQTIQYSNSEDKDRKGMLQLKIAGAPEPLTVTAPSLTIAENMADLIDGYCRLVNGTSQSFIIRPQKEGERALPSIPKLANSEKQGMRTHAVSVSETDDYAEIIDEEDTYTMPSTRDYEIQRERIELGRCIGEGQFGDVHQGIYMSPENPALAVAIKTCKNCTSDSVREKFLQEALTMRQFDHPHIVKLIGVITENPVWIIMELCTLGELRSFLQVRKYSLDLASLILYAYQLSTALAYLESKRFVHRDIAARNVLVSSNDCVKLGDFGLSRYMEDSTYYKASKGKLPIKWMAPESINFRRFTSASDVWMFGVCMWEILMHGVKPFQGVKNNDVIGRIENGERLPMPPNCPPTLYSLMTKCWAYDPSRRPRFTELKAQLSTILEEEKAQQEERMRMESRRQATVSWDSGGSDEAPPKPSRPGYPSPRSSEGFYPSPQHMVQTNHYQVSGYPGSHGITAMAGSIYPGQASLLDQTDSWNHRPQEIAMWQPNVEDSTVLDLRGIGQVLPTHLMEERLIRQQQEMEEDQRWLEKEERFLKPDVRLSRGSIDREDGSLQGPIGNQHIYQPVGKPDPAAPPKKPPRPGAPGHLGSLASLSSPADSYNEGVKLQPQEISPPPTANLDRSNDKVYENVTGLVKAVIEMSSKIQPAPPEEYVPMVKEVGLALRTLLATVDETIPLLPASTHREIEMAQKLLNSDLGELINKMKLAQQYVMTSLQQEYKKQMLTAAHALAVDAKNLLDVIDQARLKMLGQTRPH
Candida biofilm – kills Candida albicans biofilms | C. albicans biofilm + clotrimazole, Alamar Blue | inhibition, % at 6 µM | 85,000 compounds, 0.14% hits;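 active = inhibition above 20%; inactive = inhibition below 20%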;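 also: preformed 24 hr biofilms exposed to compound for 48 hr; 0% = biofilm without compound and 100% = blank killed by clotrimazole plus chlorhexidine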
Ecoli tolC – growth inhibitors of E. coli BW25113 tolC mutant | growth inhibition, % at 10 µM (by protocol) | OD615 | 65,000 compounds, 2.2% hits;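 active = growth inhibition at or above a cutoff equal to the mean over every tested compound plus 3 SD, cut at about 60% in these data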;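 also: growth measured after 20 h incubation at 37 °C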
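Test system: tolC-deleted E. coli BW25113; medium: LB with kanamycin 50 µg/mL; compound: single-point testing at 10 µM; incubation: 20 h compound exposure of bacteria at 37 °C; signal: OD at 615 nm; evaluation: growth inhibition in percent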
Active calls of the source: *; nt = no result shown. Rule as the data show it, unless noted: active = inhibition above about 30%; inactive = the rest.

SMILES	PostGolgi yeast	PostGolgi ctrl	PTK2B oligo ant	FAK inh	Candida biofilm	Ecoli tolC
CCCC[n+]1cc(/N=C(\[O-])OC)on1	-0.2	-3.5	0.29	-7.1	6.9	-15.3
N[C@@H](Cc1c[nH]c2ccccc12)c1nnc(SCc2ccc(Cl)cc2)o1	46.8*	-0.9	0.66	-0.9	3.7	31.1
CCCCn1c(O)c(C(CC)=NC(C)c2ccccc2)c(=O)[nH]c1=O (configuration not stated)	14.7	52.0*	-3.84*	-1.7	5.4	nt
C=CCn1c(O)c(C=NCCCOc2ccc(CC)cc2)c(=O)[nH]c1=S	nt	nt	-0.39	-4.2	5.8	nt
CCOP(=O)(OCC)C(NC(=O)c1ccccc1Cl)=C(Cl)Cl	-6.3	-1.2	0.18	-0.7	nt	nt
C=CCn1c(O)c(C(CC)=NC2CC2)c(=O)[nH]c1=O	-11.9	7.9	-0.32	-1.2	7.0	nt
COc1cccc(CN2CCN(C(=O)COc3ccc4ccccc4c3)CC2)c1	6.1	19.8	0.07	-3.6	6.5	-1.7
C=CCn1c(O)c(C(CC)=NC(C)c2ccccc2)c(=O)[nH]c1=O (configuration not stated)	0.3	39.7*	-0.85	-6.4	7.4	nt
CCn1c(O)c(C=Nc2ccc(N3CCOCC3)c(Br)c2)c(=O)n(CC)c1=S	1.0	37.5*	-0.18	3.0	nt	nt
CSC(=Nc1ccccc1)c1c(O)n(C)c(=O)n(C)c1=O	-3.5	-2.7	-0.43	-1.1	5.2	-9.1
CCCCn1c(O)c(C(C)=NCCc2ccccc2)c(=O)[nH]c1=O	0.7	31.3*	-1.44	5.3	6.7	-0.6
O=C(Nc1ccc2c(c1)OCO2)c1cn(Cc2ccc(F)cc2)nn1	5.4	11.5	0.68	-4.8	4.4	6.5
Cc1nc2c(c(C)nn2-c2ccccc2)c(C)c1CCC(=O)N1CCC2(CC1)OCCO2	8.1	33.7*	-0.29	nt	3.6	3.0
O=P(Nc1ccccc1Cl)(c1ccccc1)c1nc2c(s1)CCCC2 (configuration not stated)	8.1	33.3*	-1.55	18.7	nt	nt
CC1CC2(O)c3nonc3CCC2N1O (configuration not stated)	nt	nt	0.11	-3.2	2.3	-3.9
CC(C)OC12Oc3ccccc3C=C1N1CCC2CC1 (configuration not stated)	-0.7	7.9	0.93	-2.7	1.9	-10.7
CCC(C)N1C(=O)NC(=O)C2(Cc3c(ccc4ccccc34)N(C)C2)C1=O (configuration not stated)	2.6	32.5*	-1.15	-3.5	-2.3	49.6
CCC(C)C1N=C(c2ccccc2)c2cc(Cl)ccc2N(CC(=O)NCc2ccco2)C1=O (configuration not stated)	-8.0	4.0	nt	3.2	8.4	nt
Clc1ccc(COC(Cn2ccnc2)c2ccc(Cl)cc2Cl)c(Cl)c1 (configuration not stated)	nt	nt	nt	nt	11.5	100.0*
CCOP(=O)(C(NC(=O)c1ccccc1Cl)=C(Cl)Cl)c1ccccc1 (configuration not stated)	-9.0	-1.5	0.08	-0.3	68.8*	nt
CN1C(=O)/C(=C/c2cccn2-c2ccc3ccccc3c2)C(=O)NC1=S	97.8*	4.2	-0.39	2.2	nt	nt
CC(c1ccccc1F)n1cc(C(=O)Nc2ccc3nc[nH]c3c2)nn1 (configuration not stated)	-3.1	30.4*	0.55	8.1	6.5	-11.1
Cc1cc(C)cc(N2C(=O)NC(=O)/C(=C\c3cccn3-c3ccc(Cl)cc3)C2=O)c1	4.4	-2.4	-3.22*	-4.4	nt	nt
Cc1cc(N2C(=O)C3CCCN3C2c2sccc2C)no1 (configuration not stated)	35.8*	-5.1	0.28	0.6	5.8	-25.5
O=c1[nH]c(=O)n(Cc2ccc(F)cc2)c(O)c1C=NCCN1CCCCC1	17.6	32.5*	0.74	-0.1	8.8	-13.0
SMILES	PostGolgi yeast	PostGolgi ctrl	PTK2B oligo ant	FAK inh	Candida biofilm	Ecoli tolC
CCn1nc(-c2cccs2)nc2c(=O)n(C)c(=O)nc1-2	104.6*	99.7*	-3.33*	nt	nt	97.5*
CC1=C(/C=C/c2ccccc2)CCN(C)C1	-2.7	4.4	-0.41	-5.7	nt	nt
CCCCn1c(O)c(C(C)=NCc2cc(OC)cc(OC)c2)c(=O)[nH]c1=O	-6.9	20.2	-1.16	1.2	5.8	nt
O=c1[nH]c(=O)n(-c2ccccc2Cl)c(O)c1C=NCCN1CCCCC1	-9.1	17.0	0.07	3.5	-1.6	nt
Nc1ccc(S(=O)(=O)N2CC3CC(C2)c2cccc(=O)n2C3)cc1 (configuration not stated)	7.0	10.7	nt	6.3	2.4	-6.7
CCCCn1c(O)c(C(C)=NC(C)c2ccccc2)c(=O)[nH]c1=O (configuration not stated)	-3.5	19.0	-3.57*	1.9	10.7	28.2
Cc1ccc(-n2nc(C)c3c2NC(=O)CSC3c2ccc3c(c2)OCO3)cc1 (configuration not stated)	1.3	0.0	-0.51	nt	5.7	7.6
CCOC(=O)c1c(-n2c(C)cc(C=C3C(=O)NC(=S)NC3=O)c2C)sc2c1CCCC2	96.8*	41.8*	-1.01	0.2	nt	nt
COc1ccc2c(c1)CC1(CN2C)C(=O)NC(=O)N(CCc2ccccc2)C1=O (configuration not stated)	1.2	-12.5	0.93	0.4	2.5	-6.9
O=P(Nc1c(Cl)cccc1Cl)(c1ccccc1)c1nc2c(s1)CCCC2 (configuration not stated)	-4.6	14.5	-0.66	7.9	2.4	nt
Cc1cccn2c(=O)c3cc(C(=O)N4CCC5(CC4)OCCO5)n(C)c3nc12	5.5	7.7	1.13	2.4	-3.0	-18.5
CC(C)c1ccc(N2C(=O)NC(=O)/C(=C\c3cnc(-c4ccccc4)nc3)C2=O)cc1	4.8	-3.4	0.8	-5.7	nt	nt
CC12CCCCC1=NC(c1ccc(Br)cc1)N2O (configuration not stated)	1.4	4.1	0.08	nt	4.3	-6.3
O=c1c2ccccc2nc(-c2ccc(-c3ccccc3)cc2)n1-c1ccncc1	100.5*	85.9*	-1.91	1.1	nt	nt
Cc1ccccc1C1=NCC(=O)N(CC(=O)NCc2ccco2)c2sc3c(c21)CCCC3	5.2	9.8	1.52	-0.1	6.8	61.0*
COc1cccc(N2CCN(Cc3ccc(Cl)cc3)CC2)c1	8.0	12.2	0.53	4.1	8.1	2.6
Cc1cc(N2C(=O)C3CCCN3C2c2cccc(Cl)c2)no1 (configuration not stated)	-4.0	-2.8	0.24	-2.4	5.5	-23.2
CCOC(=O)C1C(=O)NC2(C)CC1c1cc(OC)ccc1O2 (configuration not stated)	0.2	3.5	0.31	nt	6.4	-14.8
CCOC(=O)C(O)(c1ccc(N(CC)C(=O)OC)cc1)C(F)(F)F (configuration not stated)	-11.3	2.1	0.96	-2.1	4.6	5.9
CCCC(=O)NC(Oc1ccccc1Cl)C(Cl)(Cl)Cl (configuration not stated)	13.8	3.9	0.89	3.2	nt	nt
CCOC(=O)C(O)(c1ccc(N(CC)S(=O)(=O)c2ccccc2)cc1)C(F)(F)F (configuration not stated)	5.0	38.5*	-1.67	-9.6	nt	52.5

Assay outcomes (PubChem)
